# From ChEMBL document CHEMBL1165965, “Synthesis and structure-activity relationships of 1,2,3,4-tetrahydropyrido[2,3-b]pyrazines as potent and selective inhibitors of the anaplastic lymphoma kinase” (Bioorg Med Chem, 2010)
# Legend:
# [1] = target: Tyrosine-protein kinase JAK1 (Homo sapiens) (UniProt P23458); test: Inhibition of JAK1 JH2 pseudokinase domain at 1 uM
# Summary of the method: (§1)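 Single-concentration screen on the Ambit KINOMEscan platform, run against a panel of 250–400 kinases. Per-kinase inhibition was also summarized as S(90), the fraction of kinases inhibited by more than 90%.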
# [2] = target: Serine/threonine-protein kinase 10 (Homo sapiens) (UniProt O94804); test: Inhibition of LOK at 1 uM; summary of the method: as §1
# [3] = target: Mitogen-activated protein kinase 14 (Homo sapiens) (UniProt Q16539); test: Inhibition of p38-alpha at 1 uM
# Chain of Mitogen-activated protein kinase 14 (Homo sapiens) (Q16539 whole entry, canonical isoform): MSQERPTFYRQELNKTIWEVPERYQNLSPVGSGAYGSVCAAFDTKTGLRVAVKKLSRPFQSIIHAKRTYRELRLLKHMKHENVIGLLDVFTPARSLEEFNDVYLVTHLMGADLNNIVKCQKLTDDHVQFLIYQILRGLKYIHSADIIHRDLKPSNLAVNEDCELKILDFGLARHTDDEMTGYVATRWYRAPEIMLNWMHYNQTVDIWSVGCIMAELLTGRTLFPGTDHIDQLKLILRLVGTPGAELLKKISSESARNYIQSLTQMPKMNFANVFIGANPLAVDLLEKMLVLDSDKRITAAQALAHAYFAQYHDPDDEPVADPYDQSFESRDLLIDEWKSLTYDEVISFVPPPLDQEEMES
# [4] = system: Phosphatidylinositol 4,5-bisphosphate 3-kinase catalytic subunit alpha isoform (Homo sapiens), P42336 [H1047Y]; test: Inhibition of PIK3CA H1047Y mutant at 1 uM
# [5] = target: RAF proto-oncogene serine/threonine-protein kinase (Homo sapiens) (UniProt P04049); test: Inhibition of RAF1 at 1 uM
# Chain of RAF proto-oncogene serine/threonine-protein kinase (Homo sapiens) (P04049 whole entry): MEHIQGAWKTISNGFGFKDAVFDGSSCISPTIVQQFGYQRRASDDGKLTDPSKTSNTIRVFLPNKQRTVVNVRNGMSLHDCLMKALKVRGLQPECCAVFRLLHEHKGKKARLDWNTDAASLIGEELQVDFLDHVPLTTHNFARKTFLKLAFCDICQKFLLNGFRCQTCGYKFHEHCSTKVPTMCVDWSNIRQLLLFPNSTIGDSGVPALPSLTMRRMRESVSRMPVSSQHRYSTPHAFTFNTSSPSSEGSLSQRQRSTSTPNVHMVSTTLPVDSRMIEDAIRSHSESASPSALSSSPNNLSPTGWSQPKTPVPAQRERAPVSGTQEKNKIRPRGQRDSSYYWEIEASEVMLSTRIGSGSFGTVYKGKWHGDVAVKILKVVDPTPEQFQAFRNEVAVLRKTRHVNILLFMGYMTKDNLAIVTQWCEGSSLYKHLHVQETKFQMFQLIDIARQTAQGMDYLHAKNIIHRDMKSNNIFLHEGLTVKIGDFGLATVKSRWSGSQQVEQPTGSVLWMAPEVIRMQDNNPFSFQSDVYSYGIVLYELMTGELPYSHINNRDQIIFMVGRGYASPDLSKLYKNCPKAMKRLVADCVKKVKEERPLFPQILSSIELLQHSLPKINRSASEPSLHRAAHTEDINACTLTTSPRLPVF
# [6] = target: T1, Receptor-interacting serine/threonine-protein kinase 4 (Homo sapiens) (UniProt P57078); test: Inhibition of RIPK4 at 1 uM
# T1 sequence (whole entry): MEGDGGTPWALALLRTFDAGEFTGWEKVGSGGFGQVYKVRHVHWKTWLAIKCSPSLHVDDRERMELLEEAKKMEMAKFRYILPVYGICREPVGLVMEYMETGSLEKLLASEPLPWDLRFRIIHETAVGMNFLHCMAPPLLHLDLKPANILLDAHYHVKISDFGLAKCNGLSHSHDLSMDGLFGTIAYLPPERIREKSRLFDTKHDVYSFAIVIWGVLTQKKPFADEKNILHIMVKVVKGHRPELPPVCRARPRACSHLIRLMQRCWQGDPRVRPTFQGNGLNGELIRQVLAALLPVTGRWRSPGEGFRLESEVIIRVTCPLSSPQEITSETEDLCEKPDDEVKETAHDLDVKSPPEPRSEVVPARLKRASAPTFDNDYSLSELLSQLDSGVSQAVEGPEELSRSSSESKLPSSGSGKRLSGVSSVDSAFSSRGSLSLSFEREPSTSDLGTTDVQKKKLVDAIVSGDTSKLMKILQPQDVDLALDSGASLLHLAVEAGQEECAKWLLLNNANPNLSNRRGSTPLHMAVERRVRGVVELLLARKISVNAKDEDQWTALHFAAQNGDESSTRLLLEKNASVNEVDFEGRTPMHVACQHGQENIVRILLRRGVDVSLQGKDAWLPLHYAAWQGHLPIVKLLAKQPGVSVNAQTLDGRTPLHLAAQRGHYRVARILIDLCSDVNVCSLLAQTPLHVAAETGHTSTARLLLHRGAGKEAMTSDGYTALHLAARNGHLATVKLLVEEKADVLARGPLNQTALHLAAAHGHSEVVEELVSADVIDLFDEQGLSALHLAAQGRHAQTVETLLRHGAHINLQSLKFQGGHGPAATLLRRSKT
# [7] = target: Ribosomal protein S6 kinase alpha-2 (Homo sapiens) (UniProt Q15349); test: Inhibition of RPS6KA2 N-terminal domain1 at 1 uM
# [8] = target: Ribosomal protein S6 kinase alpha-2 (Homo sapiens) (UniProt Q15349); test: Inhibition of RPS6KA2 C-terminal domain2 at 1 uM
# [9] = target: Non-receptor tyrosine-protein kinase TYK2 (Homo sapiens) (UniProt P29597); test: Inhibition of TYK2 JH1 catalytic domain at 1 uM; summary of the method: as §1
# Chain of Non-receptor tyrosine-protein kinase TYK2 (Homo sapiens) (P29597 whole entry, the tested form may be a part): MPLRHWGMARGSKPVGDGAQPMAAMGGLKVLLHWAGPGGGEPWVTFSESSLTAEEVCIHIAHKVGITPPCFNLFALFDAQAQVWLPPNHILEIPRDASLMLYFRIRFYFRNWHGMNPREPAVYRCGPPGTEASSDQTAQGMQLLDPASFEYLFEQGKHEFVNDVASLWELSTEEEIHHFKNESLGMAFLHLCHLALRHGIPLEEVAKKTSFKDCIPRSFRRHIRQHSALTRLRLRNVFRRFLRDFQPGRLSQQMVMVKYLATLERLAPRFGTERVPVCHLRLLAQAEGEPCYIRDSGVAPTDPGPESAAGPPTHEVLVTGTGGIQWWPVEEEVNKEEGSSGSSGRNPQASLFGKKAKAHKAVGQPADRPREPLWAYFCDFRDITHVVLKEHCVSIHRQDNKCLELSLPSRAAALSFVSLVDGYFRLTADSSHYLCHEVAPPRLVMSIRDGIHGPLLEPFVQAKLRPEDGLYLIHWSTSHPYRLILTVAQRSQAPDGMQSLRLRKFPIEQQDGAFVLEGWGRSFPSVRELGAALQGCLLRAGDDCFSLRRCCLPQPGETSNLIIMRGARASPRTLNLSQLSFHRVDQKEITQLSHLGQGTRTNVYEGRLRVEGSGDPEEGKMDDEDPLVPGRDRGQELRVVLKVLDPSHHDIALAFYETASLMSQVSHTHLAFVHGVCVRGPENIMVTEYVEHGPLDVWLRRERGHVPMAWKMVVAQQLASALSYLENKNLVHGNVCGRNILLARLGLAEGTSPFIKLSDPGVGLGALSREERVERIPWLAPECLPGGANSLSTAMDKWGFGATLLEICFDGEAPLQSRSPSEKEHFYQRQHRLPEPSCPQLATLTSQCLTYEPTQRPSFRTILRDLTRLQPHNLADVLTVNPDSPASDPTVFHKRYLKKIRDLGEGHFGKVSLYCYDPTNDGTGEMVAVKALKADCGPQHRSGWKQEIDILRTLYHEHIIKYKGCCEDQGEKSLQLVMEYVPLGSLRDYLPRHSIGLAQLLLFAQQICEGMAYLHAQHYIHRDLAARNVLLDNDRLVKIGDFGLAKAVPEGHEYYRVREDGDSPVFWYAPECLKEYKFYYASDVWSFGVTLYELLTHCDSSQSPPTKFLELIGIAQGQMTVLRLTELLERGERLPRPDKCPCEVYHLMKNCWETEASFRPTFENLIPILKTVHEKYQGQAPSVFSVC
# [10] = target: Serine/threonine-protein kinase 32C (Homo sapiens) (UniProt Q86UX6); test: Inhibition of YANK3 at 1 uM
# [11] = target: Activin receptor type-1-like (Homo sapiens) (UniProt P37023); test: Inhibition of ACVRL1 at 1 uM
# Summary of the method: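 Ambit KINOMEscan screen at a single concentration across a 250–400 kinase panel, recorded as percent inhibition. Selectivity was expressed as S(90), the fraction of kinases inhibited >90%.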
# [12] = target: T2, Ankyrin repeat and protein kinase domain-containing protein 1 (Homo sapiens) (UniProt Q8NFD2); test: Inhibition of ANKK1 at 1 uM
# T2 sequence (whole entry): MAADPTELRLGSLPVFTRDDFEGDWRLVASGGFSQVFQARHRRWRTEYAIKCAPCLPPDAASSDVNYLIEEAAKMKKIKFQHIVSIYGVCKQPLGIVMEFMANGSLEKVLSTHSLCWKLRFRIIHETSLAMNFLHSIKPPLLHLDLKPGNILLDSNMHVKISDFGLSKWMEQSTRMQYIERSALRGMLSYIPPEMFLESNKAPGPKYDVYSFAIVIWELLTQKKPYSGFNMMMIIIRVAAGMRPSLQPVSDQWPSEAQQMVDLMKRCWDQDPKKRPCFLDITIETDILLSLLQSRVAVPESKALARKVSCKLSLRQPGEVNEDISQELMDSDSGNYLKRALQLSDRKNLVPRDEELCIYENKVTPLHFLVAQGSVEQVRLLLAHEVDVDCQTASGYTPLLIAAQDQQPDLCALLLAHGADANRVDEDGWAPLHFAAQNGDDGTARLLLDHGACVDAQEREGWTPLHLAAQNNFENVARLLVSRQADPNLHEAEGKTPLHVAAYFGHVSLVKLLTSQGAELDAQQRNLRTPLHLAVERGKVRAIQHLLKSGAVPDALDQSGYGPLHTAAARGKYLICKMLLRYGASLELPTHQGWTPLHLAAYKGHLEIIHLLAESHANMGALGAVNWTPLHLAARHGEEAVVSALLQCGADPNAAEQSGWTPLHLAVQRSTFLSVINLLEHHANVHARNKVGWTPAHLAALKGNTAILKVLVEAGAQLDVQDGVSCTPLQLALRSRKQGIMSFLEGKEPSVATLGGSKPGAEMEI
# [13] = target: Casein kinase I isoform gamma-2 (Homo sapiens) (UniProt P78368); test: Inhibition of CSNK1G2 at 1 uM
# Chain of Casein kinase I isoform gamma-2 (Homo sapiens) (P78368 whole entry, looked up, canonical isoform): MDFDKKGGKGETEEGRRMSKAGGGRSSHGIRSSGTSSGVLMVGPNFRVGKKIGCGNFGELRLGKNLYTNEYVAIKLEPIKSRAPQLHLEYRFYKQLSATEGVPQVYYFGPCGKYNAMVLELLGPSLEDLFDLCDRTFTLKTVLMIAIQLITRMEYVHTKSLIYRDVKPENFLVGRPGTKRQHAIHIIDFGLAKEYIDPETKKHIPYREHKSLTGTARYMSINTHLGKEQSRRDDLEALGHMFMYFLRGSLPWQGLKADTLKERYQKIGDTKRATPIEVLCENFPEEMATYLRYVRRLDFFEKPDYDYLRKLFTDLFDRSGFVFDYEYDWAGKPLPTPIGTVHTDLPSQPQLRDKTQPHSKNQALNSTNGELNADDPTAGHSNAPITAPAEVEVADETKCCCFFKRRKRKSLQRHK
# Summary of the method: (§2)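 Single-concentration screen using Ambit Bioscience KINOMEscan technology across a panel of 250–400 kinases. Per-kinase inhibition from this screen was summarized as S(90), the fraction of kinases inhibited by more than 90%.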
# [14] = target: Fibroblast growth factor receptor 1 (Homo sapiens) (UniProt P11362); test: Inhibition of FGFR1 at 1 uM; summary of the method: as §2
# [15] = target: Vascular endothelial growth factor receptor 1 (Homo sapiens) (UniProt P17948); test: Inhibition of FLT1 at 1 uM; summary of the method: as §1
# Chain of Vascular endothelial growth factor receptor 1 (Homo sapiens) (P17948 whole entry): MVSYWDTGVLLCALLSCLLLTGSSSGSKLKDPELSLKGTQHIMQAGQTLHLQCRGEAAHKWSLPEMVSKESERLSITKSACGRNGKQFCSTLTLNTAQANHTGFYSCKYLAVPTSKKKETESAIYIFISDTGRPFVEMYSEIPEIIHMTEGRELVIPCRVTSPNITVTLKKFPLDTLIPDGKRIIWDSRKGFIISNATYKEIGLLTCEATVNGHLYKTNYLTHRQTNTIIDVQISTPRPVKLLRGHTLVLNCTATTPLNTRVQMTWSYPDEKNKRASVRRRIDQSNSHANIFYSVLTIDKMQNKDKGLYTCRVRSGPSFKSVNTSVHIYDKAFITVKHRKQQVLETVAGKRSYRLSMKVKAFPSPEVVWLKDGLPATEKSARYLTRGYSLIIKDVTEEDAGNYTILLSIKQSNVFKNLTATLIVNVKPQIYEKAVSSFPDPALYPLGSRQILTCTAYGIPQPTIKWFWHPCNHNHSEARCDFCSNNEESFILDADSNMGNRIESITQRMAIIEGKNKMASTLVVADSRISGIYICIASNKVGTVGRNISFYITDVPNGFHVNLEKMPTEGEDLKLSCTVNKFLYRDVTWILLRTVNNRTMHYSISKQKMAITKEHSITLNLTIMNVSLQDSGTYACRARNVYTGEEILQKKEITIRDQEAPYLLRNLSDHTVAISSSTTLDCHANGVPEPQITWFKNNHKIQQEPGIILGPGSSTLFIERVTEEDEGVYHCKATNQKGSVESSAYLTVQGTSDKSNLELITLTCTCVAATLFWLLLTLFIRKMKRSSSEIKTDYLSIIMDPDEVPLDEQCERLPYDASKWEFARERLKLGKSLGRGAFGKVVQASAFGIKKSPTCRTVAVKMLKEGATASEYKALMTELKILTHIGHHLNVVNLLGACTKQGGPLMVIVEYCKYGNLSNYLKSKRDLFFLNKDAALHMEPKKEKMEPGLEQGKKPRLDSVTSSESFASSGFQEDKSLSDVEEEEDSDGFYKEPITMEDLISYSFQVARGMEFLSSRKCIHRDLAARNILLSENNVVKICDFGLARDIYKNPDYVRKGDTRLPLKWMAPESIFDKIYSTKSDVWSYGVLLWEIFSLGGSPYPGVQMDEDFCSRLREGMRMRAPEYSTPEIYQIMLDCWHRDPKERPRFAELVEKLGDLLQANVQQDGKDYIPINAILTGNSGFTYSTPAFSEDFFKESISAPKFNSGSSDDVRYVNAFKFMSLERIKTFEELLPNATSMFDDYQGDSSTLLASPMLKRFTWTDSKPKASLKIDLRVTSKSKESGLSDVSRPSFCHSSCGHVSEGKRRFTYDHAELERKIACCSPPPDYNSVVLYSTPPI
# Chain of Tyrosine-protein kinase JAK1 (Homo sapiens) (P23458 whole entry, the tested form may be a part): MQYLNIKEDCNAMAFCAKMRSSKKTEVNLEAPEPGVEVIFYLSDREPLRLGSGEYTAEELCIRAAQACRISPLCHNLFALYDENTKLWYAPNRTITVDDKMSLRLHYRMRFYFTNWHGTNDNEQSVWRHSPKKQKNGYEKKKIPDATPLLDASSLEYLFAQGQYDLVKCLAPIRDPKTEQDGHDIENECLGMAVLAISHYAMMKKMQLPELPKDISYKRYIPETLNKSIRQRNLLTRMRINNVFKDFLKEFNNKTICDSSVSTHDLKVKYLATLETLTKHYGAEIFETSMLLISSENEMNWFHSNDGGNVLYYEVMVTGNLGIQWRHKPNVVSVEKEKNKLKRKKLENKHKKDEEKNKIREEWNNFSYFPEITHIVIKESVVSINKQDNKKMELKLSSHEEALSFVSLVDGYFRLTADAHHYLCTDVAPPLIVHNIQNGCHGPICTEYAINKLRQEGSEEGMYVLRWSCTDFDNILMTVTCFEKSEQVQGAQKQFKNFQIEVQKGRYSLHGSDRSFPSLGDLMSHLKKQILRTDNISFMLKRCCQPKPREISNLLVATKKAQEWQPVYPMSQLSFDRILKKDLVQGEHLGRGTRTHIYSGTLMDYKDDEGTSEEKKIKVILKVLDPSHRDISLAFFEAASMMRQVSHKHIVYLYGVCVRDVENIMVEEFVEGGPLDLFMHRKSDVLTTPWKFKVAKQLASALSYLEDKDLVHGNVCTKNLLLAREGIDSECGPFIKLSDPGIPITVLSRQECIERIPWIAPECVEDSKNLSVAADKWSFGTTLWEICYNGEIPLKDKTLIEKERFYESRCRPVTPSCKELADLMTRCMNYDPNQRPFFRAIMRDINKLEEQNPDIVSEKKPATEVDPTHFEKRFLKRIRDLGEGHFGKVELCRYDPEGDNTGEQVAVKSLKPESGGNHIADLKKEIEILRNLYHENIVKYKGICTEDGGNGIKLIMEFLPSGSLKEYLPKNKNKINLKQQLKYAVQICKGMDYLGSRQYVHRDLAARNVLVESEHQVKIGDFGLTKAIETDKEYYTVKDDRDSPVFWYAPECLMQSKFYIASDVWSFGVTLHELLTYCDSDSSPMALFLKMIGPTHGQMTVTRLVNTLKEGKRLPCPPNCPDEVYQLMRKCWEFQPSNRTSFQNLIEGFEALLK
Structure (SMILES),inhibition [1],inhibition [2],inhibition [3],inhibition [4],inhibition [5],inhibition [6],inhibition [7],inhibition [8],inhibition [9],inhibition [10],inhibition [11],inhibition [12],inhibition [13],inhibition [14],inhibition [15]
CN1CCN(c2ccc(-c3cnc4c(c3)N(Cc3cc(Cl)ccc3C(F)(F)F)CCN4)cn2)CC1,< 50%,< 50%,< 50%,< 50%,< 50%,< 50%,< 50%,< 50%,79%,< 50%,< 50%,< 50%,< 50%,< 50%,< 50%
FC(F)(F)c1ccc(Cl)cc1CN1CCNc2ncc(-c3ccnc(N4CCNCC4)c3)cc21,< 50%,66%,< 50%,< 50%,< 50%,< 50%,< 50%,< 50%,72%,< 50%,< 50%,< 50%,< 50%,< 50%,< 50%
CC(=O)N1CCN(c2cc(-c3cnc4c(c3)N(Cc3cc(Cl)ccc3C(F)(F)F)CCN4)ccn2)CC1,< 50%,< 50%,< 50%,< 50%,< 50%,< 50%,< 50%,< 50%,72%,< 50%,< 50%,< 50%,< 50%,< 50%,< 50%
CN1CCN(c2ccc(-c3cnc4c(c3)N(Cc3cc(F)ccc3F)CCN4)cn2)CC1,< 50%,< 50%,< 50%,< 50%,< 50%,< 50%,< 50%,< 50%,< 50%,< 50%,< 50%,< 50%,< 50%,< 50%,< 50%
CN1CCN(c2ccc(-c3cnc4c(c3)N(Cc3c(F)ccc(F)c3Cl)CCN4)cn2)CC1,< 50%,< 50%,< 50%,< 50%,< 50%,< 50%,< 50%,< 50%,< 50%,< 50%,< 50%,< 50%,< 50%,< 50%,< 50%
CN1CCN(c2ccc(-c3cnc4c(c3)N(Cc3cc(Cl)ccc3Cl)CCN4)cn2)CC1,< 50%,< 50%,< 50%,< 50%,< 50%,< 50%,< 50%,< 50%,< 50%,< 50%,< 50%,< 50%,< 50%,< 50%,< 50%

# Other lines, results leading:
inhibition [1],inhibition [2],inhibition [3],inhibition [4],inhibition [5],inhibition [6],inhibition [7],inhibition [8],inhibition [9],inhibition [10],inhibition [11],inhibition [12],inhibition [13],inhibition [14],inhibition [15],Structure (SMILES)
< 50%,< 50%,< 50%,,< 50%,,< 50%,< 50%,< 50%,< 50%,< 50%,,< 50%,< 50%,< 50%,O=C(O)c1ccc(-c2cnc3c(c2)N(Cc2cc(Cl)ccc2C(F)(F)F)CCN3)cc1
< 50%,< 50%,< 50%,,< 50%,,< 50%,< 50%,< 50%,< 50%,< 50%,,< 50%,< 50%,< 50%,O=C(c1ccc(-c2cnc3c(c2)N(Cc2cc(Cl)ccc2C(F)(F)F)CCN3)cc1)N1CCC(N2CCCC2)CC1
< 50%,< 50%,< 50%,,< 50%,,< 50%,< 50%,< 50%,< 50%,< 50%,,< 50%,< 50%,< 50%,COC1CCN(C(=O)c2ccc(-c3cnc4c(c3)N(Cc3cc(Cl)ccc3C(F)(F)F)CCN4)cc2)CC1
< 50%,< 50%,< 50%,,< 50%,,< 50%,< 50%,< 50%,< 50%,< 50%,,< 50%,< 50%,< 50%,O=C(c1ccc(-c2cnc3c(c2)N(Cc2cc(Cl)ccc2C(F)(F)F)CCN3)cc1)N1CCCCC1
